Laboratory results taken from the EternaBench riboswitch data.

System: MS2 coat protein
Assay: apparent Kd, MS2 coat protein; higher = weaker binding; RNA-MaP array; tryptophan 2.4 mM where present
Method in brief: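 The apparent Kd comes from binding curves fitted cluster by cluster, filtered, and summarised as a median. Those curves followed SNAP-549-labelled MS2 coat protein from 0.7 or 1.5 nM, doubling to 3 µM, on Illumina sequencing-chip clusters where stalled E. coli RNA polymerase had transcribed the designs, without and then with constant ligand. The buffer was 100 mM Tris-HCl pH 7.5, 80 mM KCl, 4 mM MgCl2, BSA, DTT, yeast tRNA and Tween-20, and green signal was normalised to red-channel RNA signal and control-cluster median Fmax.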

[1] = designed as: OFF switch for tryptophan, no ligand
[2] = ligand present: tryptophan, designed as: OFF switch for tryptophan
[3] = designed as: ON switch for tryptophan, no ligand
[4] = ligand present: tryptophan, designed as: ON switch for tryptophan

Row | Sequence | apparent Kd [1] [nM] | apparent Kd [2] [nM] | apparent Kd [3] [nM] | apparent Kd [4] [nM]
1 | AGUAUUGGAAACAGUACUAGUGAUCCGGUCCGAGGACCGGUACGGCCGCCACUCGAAUUAAAUAAACAUGAGGAUCACCCAUGUA | 16.8 | 46.1 | – | –
2 | AGUCUGGACUCGGCCGCCACUCGUGAUGCUUUGGCACAUGAGGAUCACCCAUGUGGUCGGCCUUAGAGGACCGGGAGUACCAGCU | – | – | 56.4 | 12.9
3 | AUACAUGAGGAUCACCCAUGUCCUCGUGAUCGAGGACCGGUACGGCCGCCACUCGGUCCUCGCGAGGUGGAGUCAAAGACUCCAA | – | – | 128 | 87.1
4 | AUCUAUAGAGCGGCCGCCACUGAAUACAUGAGGAUCACCCAUGUAAUGUUAAGGUGGUCCUAGCUCAGGACCGGGCUCUAUAGAU | 36.5 | 22.2 | – | –
5 | CAAAAUUUAACGGCCGCCACUUACUCAUGAGGUAACAACAUGAGGAUCACCCAUGUUUGAGGAUCAAGGACCGGGUUAAAUUUUG | – | – | 30.6 | 18.2
6 | CACAGUGCGAAAUUGAAUUCGCACGAUCCUCGAGGACCGGUACGGCCGCCACUCGCGCGGGUCGUACAUGAGGAUCACCCAUGUC | – | – | 257 | 368
7 | CAUGCCAGGGCGGCCGCCACUGUGGCUACGGUACAUGAGGAUCACCCAUGUUUGUGGUUGAUCUACAGGACCGGGCCCUAGCACG | – | – | 118 | 238
8 | CCUAUCCAGUCGGCCGCCACUGACCAUUUGGAACAGUGGGUGAAAACAUGAGGAUCACCCAUGUACAGGACCGGGACUGUAUAGG | 11.6 | 42 | – | –
9 | CGUAUUGGAAACAGUACGAGUGAUCCGGUCCGAGGACCGGUACGGCCGCCACUCGAAAAUAAAUAACAUGAGGAUCACCCAUGUA | 16.7 | 23.9 | – | –
10 | CUACAUUUGUAGAAACCGGUCAACAAUAAUCGAGGACCGGUACGGCCGCCACUCGUAUAAUUUAUUACAUGAGGAUCACCCAUGU | – | – | 13.7 | 13.8
11 | CUACAUUUGUAGAAACCGGUCACCAUUAUUCGAGGACCGGUACGGCCGCCACUCGUAUCAUGUGAUACAUGAGGAUCACCCAUGU | – | – | 28.8 | 28.5
12 | CUAUAAGUACCGGUCCUCAGAUCCUCAUGACGAGGACCGGUACGGCCGCCACUCGAAACAUGAGGAUCACCCAUGUAAUAAUAUC | 20.7 | 18.6 | – | –
13 | CUGUGUCCUUCGGCCGCCACUACAUGAGGAUCACCCAUGUCGUUACGGCUCCCAAUGACGCUUUGUAGGACCGGGAAGGAGUAUG | 10.3 | 15.8 | – | –
14 | CUUAUAUAUACGGCCGCCACUUACUCAUGAGGUAACAACAUGAGGAUCACCCAUGUUUGAGGAUCAAGGACCGGGUAUAUAUAAG | – | – | 25.3 | 18.2
15 | GAGUACACUACGGCCGCCACUCAAGGAGCUACAUAGCUCCUAGACAUGAGGAUCACCCAUGUACCGAGGACCGGGUAGAUCCUUA | – | – | 187 | 97.3
16 | GAUCAAAGAUCACAUGAGGAUCACCCAUGUCGAGGACCGGUACGGCCGCCACUCGCGGCGGUGAAAAUAGAUACAAAGUAUCUAU | 77.6 | 347 | – | –
17 | GAUUAAACAUGAGGAUCACCCAUGUAUAUACGAGGACCGGUACGGCCGCCACUCGAAAACGAGUAUCCUCGAAUAAACAUGAUAA | – | – | 37.2 | 67
18 | GCGCGGCGAGUGCGGCGUGUUCCGCUCCGUCGAGGACCGGUACGGCCGCCACUCGACAUGAGGAUCACCCAUGUCGCCGCGCGUC | 12.1 | 12.3 | – | –
19 | GCUACAUGAGGAUCACCCAUGUAUGCGAGUCGAGGACCGGUACGGCCGCCACUCGCUUAACAUGAGGAUCACCCAUGUUACUCGC | – | – | 64.6 | 31.1
20 | GCUAGGUCUACGGCCGCCACUAGACGUGGGUAAGACAUGAGGAUCACCCAUGUACUACAGGCGGAUAGGACCGGGUAGACCUAGC | – | – | 114 | 14.3
21 | GCUAGGUCUACGGCCGCCACUAGACGUGGGUAAGACAUGAGGAUCACCCAUGUACUACGGGCGCUUAGGACCGGGUAGACCUAGC | – | – | 204 | 17.5
22 | GGGAGGGAGGCGGCCGCCACUGAUUUUCAUAUAUAUAUAACAUGAGGAUCACCCAUGUAGAUAUGCAGGACCGGGCCUUUUUUUU | – | – | 20.5 | 17.6
